According to ChEMBL document CHEMBL4130564, “Indolylalkyltriphenylphosphonium Analogues Are Membrane-Depolarizing Mycobactericidal Agents” (ACS Med Chem Lett, 2017):
Calls of active or inactive are those of the source. No cut-off for these calls is given here.

Key:
[1] = system: Mycobacterium tuberculosis; assay: Antibacterial activity against Mycobacterium bovis BCG ATCC 35734 after 5 days by broth dilution method; format: functional; conditions: BCG str. ATCC 35743, 120 h
Procedure, shortened: (§1)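 Broth dilution; growth read by turbidity; MIC50 and MIC90 are the concentrations reducing growth by 50% and 90% relative to untreated controls; average of two or more separate determinations.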

[2] = system: Mycobacterium tuberculosis; assay: Antibacterial activity against Mycobacterium tuberculosis H37Rv ATCC 27294 after 7 days by broth dilution method; format: functional; conditions: H37Rv ATCC 27294, 168 h; procedure, shortened: as §1
[3] = system: Mycobacterium tuberculosis; assay: Bactericidal activity against Mycobacterium bovis BCG ATCC 35734 assessed as reduction in oxygen consumption at 10 times MIC90 after 1 hr by methylene blue-based assay; format: functional, organism-based; conditions: BCG str. ATCC 35743
Lipid bilayer [4] = assay: Binding affinity to DMPG vesicles assessed as increase in melting transition temperature by differential scanning calorimetric analysis
Procedure, shortened: (§2)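 Compound-loaded vesicles of negatively charged dimyristoylphosphatidylglycerol, used as a bacterial membrane surrogate, were scanned by differential scanning calorimetry. The gel-to-liquid melting endotherm was read for melting temperature (Tm) and calorimetric enthalpy (ΔH).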

[5] = system: Mycobacterium tuberculosis; assay: Bactericidal activity against Mycobacterium bovis BCG ATCC 35734 assessed as cell elongation at 24 uM after 1 to 5 days by acid-fast staining-based light microscopy; format: functional, organism-based; conditions: BCG str. ATCC 35743
[6] = system: Mycobacterium tuberculosis; assay: Bactericidal activity against Mycobacterium bovis BCG ATCC 35734 assessed as reduction in membrane potential by measuring red to green fluorescent ratio at 24 uM measured after 1 to 5 days by DiOC2-dye based fluorescence assay; format: functional, organism-based; conditions: BCG str. ATCC 35743
Procedure, shortened: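 Membrane potential in treated BCG cultures tracked as DiOC2 red/green fluorescence ratio over extended exposure of 1, 3 and 5 days.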

[7] = Hemolytic activity against human RBC after 1 hr; format: ADME, cell-based, Erythrocyte; conditions: human red blood cells (erythrocytes)
Procedure, shortened: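 Human red blood cells were exposed to compound, and lysis was scaled against Triton X-100 (2% v/v), taken as 100% hemolysis. HC50 was the concentration lysing 50% of cells, averaged over two or more separate determinations.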

[8] = system: Mycobacterium tuberculosis; assay: Bactericidal activity against Mycobacterium bovis BCG ATCC 35734 assessed as reduction in oxygen consumption at 5 times MIC90 after 1 hr by methylene blue-based assay; format: functional, organism-based; conditions: BCG str. ATCC 35743
[9] = system: Mycobacterium tuberculosis; assay: Bactericidal activity against Mycobacterium bovis BCG ATCC 35734 assessed as reduction in colony forming units after 5 days; format: functional, BCG str. ATCC 35743; conditions: for MBC: Mycobacterium tuberculosis, BCG ATCC 35734, 120 h, read-out: MBC99.9
Vero C1008 = assay: Cytotoxicity against African green monkey Vero E6 cells assessed as reduction in cell viability after 48 hrs by cell titre 96 aqueous one solution-based assay; conditions: Chlorocebus sabaeus, Vero C1008, 48 h
Procedure, shortened: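 Vero cell viability was compared with untreated control cells. IC50 was taken as the concentration giving 50% loss of viability, averaged over two or more separate determinations.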

[10] = system: Mycobacterium tuberculosis; assay: Bactericidal activity Mycobacterium bovis BCG ATCC 35734 assesses as cell death at 15 times MIC90 after 1 hr in presence of methylene blue; format: functional, organism-based; conditions: BCG str. ATCC 35743
[11] = system: Mycobacterium tuberculosis; assay: Bactericidal activity against Mycobacterium bovis BCG ATCC 35734 assessed as reduction in colony forming units at 6 uM after 1 to 5 days by time kill assay; format: functional, organism-based; conditions: BCG str. ATCC 35743
[12] = system: Mycobacterium tuberculosis; assay: Bactericidal activity against Mycobacterium bovis BCG ATCC 35734 assessed as suppression of reductive capacity by measuring decrease in formazan formation after 0.5 to 1 hr by MTT reduction assay; format: functional, organism-based; conditions: BCG str. ATCC 35743
Procedure, shortened: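 BCG cultures exposed to 0.2–100 μM for 30 min and 1 h, then MTT added; formazan production read at 595 nm against drug-free basal absorbance; CCCP 100 μM reference; representative of two independent experiments.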

[13] = system: Mycobacterium tuberculosis; assay: Bactericidal activity against Mycobacterium bovis BCG ATCC 35734 assessed as reduction in membrane potential by measuring red to green fluorescent ratio at 24 uM measured at 20 mins to 3 hrs by DiOC2-dye based fluorescence assay; format: functional, organism-based; conditions: BCG str. ATCC 35743
[14] = system: Mycobacterium tuberculosis; assay: Bactericidal activity against Mycobacterium bovis BCG ATCC 35734 assessed as reduction in oxygen consumption at 15 times MIC90 after 1 hr by methylene blue-based assay; format: functional, organism-based; conditions: BCG str. ATCC 35743
[15] = system: Mycobacterium tuberculosis; assay: Bactericidal activity against Mycobacterium bovis BCG ATCC 35734 assessed as increase in propidium iodide uptake at 6 uM after 1 to 5 days by flow cytometry; format: functional, organism-based; conditions: BCG str. ATCC 35743
[16] = system: Mycobacterium tuberculosis; assay: Bactericidal activity against Mycobacterium bovis BCG ATCC 35734 assessed as reduction in membrane potential by measuring red to green fluorescent ratio at 0.08 uM measured at 20 mins to 3 hrs by DiOC2-dye based fluorescence assay; format: functional, organism-based; conditions: BCG str. ATCC 35743
Lipid bilayer [17] = assay: Binding affinity to DMPG vesicles assessed as melting transition temperature by differential scanning calorimetric analysis (reference value: 21.09 to 23.28 degC)
Lipid bilayer [18] = assay: Binding affinity to DMPG vesicles assessed as change in enthalpy at 2 mM by differential scanning calorimetric analysis (reference value: -20.63 kJ/mol); procedure, shortened: as §2
[19] = system: Mycobacterium bovis BCG str. ATCC 35743; assay: Inhibition of NDH2 in Mycobacterium bovis BCG ATCC 35734 assessed as reduction in oxygen consumption at 80 uM after 1 hr by methylene blue-based assay
Procedure, shortened: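 Mid-log M. bovis BCG cultures in 7H9 medium were exposed to compound, then methylene blue was added (0.001%) and the tubes were incubated oxygen-free at 37 °C for […]. Oxygen use was read as methylene blue decolorization. Controls were medium-only tubes and drug-free culture.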

Compound: Fc1ccc2ccn(CCC[P+](c3ccccc3)(c3ccccc3)c3ccccc3)c2c1
- MIC50 [1]: 6 µM
- MIC90 [1]: 12 µM

Compound: O=[N+]([O-])c1cccc2c1ccn2CCCCC[P+](c1ccccc1)(c1ccccc1)c1ccccc1.[I-]
- MIC50 [2]: 4 µM
- MIC90 [2]: 6 µM
- Activity [3]: Active
- ΔTm (Lipid bilayer [4]): 1 °C
- Activity [5]: Active
- Activity [6]: Active
- HC50 at 1 h [7]: 196 µM
- Activity [8]: inactive
- MBC99 [9]: 3 µM
- MBC [9]: 6 µM
- IC50 (Vero C1008): 36 µM
- Activity [10]: Toxic
- Activity [11]: Active
- Activity [12]: Dose-dependent effect
- Activity [13]: Active
- MIC50 [1]: 2 µM
- MIC90 [1]: 3 µM
- Activity [14]: Active
- Activity [15]: Active

Compound: CCCCCCCCCC[P+](c1ccccc1)(c1ccccc1)c1ccccc1
- MIC50 [1]: 3.9 µM
- MIC90 [1]: 6 µM

Compound: O=[N+]([O-])c1ccc2c(ccn2CCC[P+](c2ccccc2)(c2ccccc2)c2ccccc2)c1
- MIC50 [1]: 9 µM
- MIC90 [1]: 12 µM

Compound: O=[N+]([O-])c1cccc2ccn(CCCCC[P+](c3ccccc3)(c3ccccc3)c3ccccc3)c12
- MIC50 [1]: 1 µM
- MIC90 [1]: 2 µM

Compound: Fc1cccc2ccn(CCCCC[P+](c3ccccc3)(c3ccccc3)c3ccccc3)c12
- MIC50 [1]: 3 µM
- MIC90 [1]: 6 µM

Compound: Fc1cccc2ccn(CCC[P+](c3ccccc3)(c3ccccc3)c3ccccc3)c12
- MIC50 [1]: 5 µM
- MIC90 [1]: 12 µM

Compound: c1ccc(CCCCCC[P+](c2ccccc2)(c2ccccc2)c2ccccc2)cc1
- MIC50 [1]: 5.2 µM
- MIC90 [1]: 11.6 µM

Compound: CO[C@H]1/C=C/O[C@@]2(C)Oc3c(C)c(O)c4c(O)c(c(/C=N/N5CCN(C)CC5)c(O)c4c3C2=O)NC(=O)/C(C)=C\C=C\[C@H](C)[C@H](O)[C@@H](C)[C@@H](O)[C@@H](C)[C@H](OC(C)=O)[C@@H]1C
- Activity [16]: inactive

Compound: COc1cccc2c1ccn2CCC[P+](c1ccccc1)(c1ccccc1)c1ccccc1
- MIC50 [1]: 6 µM
- MIC90 [1]: 11 µM

Compound: CCC[P+](c1ccccc1)(c1ccccc1)c1ccccc1
- Tm (Lipid bilayer [17]): 21.1 to 23.2 °C
- MIC50 [1]: > 50 µM
- MIC90 [1]: > 50 µM
- deltaH (Lipid bilayer [18]): -2.74 kcal/mol

Compound: Fc1ccc2c(ccn2CCCCC[P+](c2ccccc2)(c2ccccc2)c2ccccc2)c1
- MIC50 [1]: 3 µM
- MIC90 [1]: 5 µM

Compound: O=[N+]([O-])c1ccc2c(ccn2CCCCC[P+](c2ccccc2)(c2ccccc2)c2ccccc2)c1
- MIC50 [1]: 3 µM
- MIC90 [1]: 5 µM

Compound: Fc1ccc2ccn(CCCCC[P+](c3ccccc3)(c3ccccc3)c3ccccc3)c2c1
- MIC50 [1]: 3 µM
- MIC90 [1]: 5 µM

Compound: COc1ccc2c(ccn2CCCCC[P+](c2ccccc2)(c2ccccc2)c2ccccc2)c1
- MIC50 [1]: 5 µM
- MIC90 [1]: 10 µM

Compound: O=[N+]([O-])c1cccc2c1ccn2CCC[P+](c1ccccc1)(c1ccccc1)c1ccccc1.[I-]
- MIC50 [2]: 22 µM
- MIC90 [2]: 45 µM
- HC50 at 1 h [7]: 230 µM
- MBC99 [9]: 25 µM
- MBC [9]: 50 µM
- IC50 (Vero C1008): > 100 µM
- MIC50 [1]: 5 µM
- MIC90 [1]: 9 µM

Compound: O=[N+]([O-])c1cccc2ccn(CCC[P+](c3ccccc3)(c3ccccc3)c3ccccc3)c12
- MIC50 [1]: 2 µM
- MIC90 [1]: 4 µM

Compound: Fc1ccc2c(ccn2CCC[P+](c2ccccc2)(c2ccccc2)c2ccccc2)c1
- MIC50 [1]: 8 µM
- MIC90 [1]: 17 µM

Compound: COc1cccc2c1ccn2CCCCC[P+](c1ccccc1)(c1ccccc1)c1ccccc1
- MIC50 [1]: 3 µM
- MIC90 [1]: 5 µM

Compound: CCCCCn1ccc2cccc(OC)c21
- Activity [12]: inactive
- Activity [13]: inactive
- MIC50 [1]: > 50 µM
- MIC90 [1]: > 50 µM

Compound: Fc1cccc2c1ccn2CCCCC[P+](c1ccccc1)(c1ccccc1)c1ccccc1
- MIC50 [1]: 3 µM
- MIC90 [1]: 5 µM

Compound: COc1ccc2ccn(CCCCC[P+](c3ccccc3)(c3ccccc3)c3ccccc3)c2c1
- MIC50 [1]: 4 µM
- MIC90 [1]: 8 µM

Compound: c1ccc([P+](CCCCCn2ccc3ccccc32)(c2ccccc2)c2ccccc2)cc1
- MIC50 [1]: 4.3 µM
- MIC90 [1]: 6.3 µM

Compound: Fc1cccc2c1ccn2CCC[P+](c1ccccc1)(c1ccccc1)c1ccccc1
- MIC50 [1]: 6 µM
- MIC90 [1]: 12 µM

Compound: O=[N+]([O-])c1ccc2ccn(CCCCC[P+](c3ccccc3)(c3ccccc3)c3ccccc3)c2c1
- MIC50 [1]: 3 µM
- MIC90 [1]: 4 µM

Compound: CCCn1ccc2cc(F)ccc21
- Tm (Lipid bilayer [17]): 20.1 °C
- MIC50 [1]: > 50 µM
- MIC90 [1]: > 50 µM
- deltaH (Lipid bilayer [18]): -4.77 kcal/mol

Compound: CCCCC[P+](c1ccccc1)(c1ccccc1)c1ccccc1
- Activity [12]: inactive
- Activity [13]: inactive
- MIC50 [1]: 28 µM
- MIC90 [1]: > 50 µM

Compound: O=[N+]([O-])c1ccc2ccn(CCC[P+](c3ccccc3)(c3ccccc3)c3ccccc3)c2c1
- MIC50 [1]: 7 µM
- MIC90 [1]: 13 µM

Compound: COc1ccc2c(ccn2CCC[P+](c2ccccc2)(c2ccccc2)c2ccccc2)c1
- MIC50 [1]: 10 µM
- MIC90 [1]: 23 µM

Compound: CSc1ccc2c(c1)N(CCC1CCCCN1C)c1ccccc1S2 (centres undefined)
- inhibition [19]: Active

Compound: COc1cccc2ccn(CCC[P+](c3ccccc3)(c3ccccc3)c3ccccc3)c12.[I-]
- MIC50 [2]: 6 µM
- MIC90 [2]: 20 µM
- HC50 at 1 h [7]: > 300 µM
- MBC99 [9]: 13 µM
- MBC [9]: 25 µM
- IC50 (Vero C1008): 34 µM
- MIC50 [1]: 4 µM
- MIC90 [1]: 6 µM

Compound: COc1ccc2ccn(CCC[P+](c3ccccc3)(c3ccccc3)c3ccccc3)c2c1
- MIC50 [1]: 7 µM
- MIC90 [1]: 15 µM
